Counter-ions that a name gives are not always drawn. Activity calls are given as the source filed them. No cut-off for these calls is given here. Non-standard residues stand in square brackets, D forms with d. Residues, ends and D or L forms follow the SMILES beside them. *: point of attachment. Lys(Thioacetyl) = CC(=S)NCCCC[C@H](N)C(=O)O; AMC = Cc1cc(=O)oc2cc(N*)ccc12; Cbz = O=C(OCc1ccccc1)*; Propionyl = CCC(=O)*; Tfa = O=C(C(F)(F)F)*; Butyryl = CCCC(=O)*; NHiPr = CC(C)N*
Experiments:
HEK293 = assay: Inhibition of deacetylation activity in HEK293 cell lysate incubated with substrate for 2 hrs at 50 uM measured after 90 mins by fluorescence assay; assay type: functional, subcellular; conditions: Homo sapiens
Outline: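 Fluorogenic thioacyl or acyl lysine-AMC substrates incubated with fresh HEK293 cell lysate (~65 μg). Deacylation measured by fluorescence. Two independent experiments in duplicate, standard deviation.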

[1] = target: T1, NAD-dependent protein deacetylase sirtuin-3, mitochondrial (Homo sapiens) (UniProt Q9NTG7); assay: Inhibition of human recombinant SIRT3 expressed in Escherichia coli BL21 in presence of acyl peptide acetyl-H3K9 as substrate at 100 uM incubated for […] mins by HPLC analysis relative to control; conditions: time 5.0 min
T1 sequence (whole entry): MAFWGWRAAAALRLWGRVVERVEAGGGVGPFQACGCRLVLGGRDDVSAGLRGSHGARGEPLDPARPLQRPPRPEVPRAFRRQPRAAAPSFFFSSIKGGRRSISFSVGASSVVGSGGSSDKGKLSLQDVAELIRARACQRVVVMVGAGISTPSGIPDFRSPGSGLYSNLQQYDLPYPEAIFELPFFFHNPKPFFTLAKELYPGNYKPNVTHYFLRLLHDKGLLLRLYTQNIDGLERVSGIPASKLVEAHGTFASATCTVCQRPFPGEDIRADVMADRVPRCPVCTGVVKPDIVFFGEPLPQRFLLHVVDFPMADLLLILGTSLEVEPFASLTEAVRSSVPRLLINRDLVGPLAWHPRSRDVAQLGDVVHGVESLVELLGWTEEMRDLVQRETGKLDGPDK

[2] = target: T1, NAD-dependent protein deacetylase sirtuin-3, mitochondrial (Homo sapiens); assay: Inhibition of human recombinant N-terminal GST-tagged SIRT3 (102 to 399 residues) deacetylation activity in presence of substrate and NAD+ at 15 uM after 60 mins measured by reversed-phase UPLC-MS analysis relative to control
[3] = target: T2, NAD-dependent protein deacetylase sirtuin-2 (Homo sapiens) (UniProt Q8IXJ6); assay: Inhibition of human recombinant SIRT2 expressed in Escherichia coli in presence of acyl peptide acetyl-H3K9 as substrate at 100 uM incubated for 5 mins by HPLC analysis relative to control
T2 sequence (whole entry): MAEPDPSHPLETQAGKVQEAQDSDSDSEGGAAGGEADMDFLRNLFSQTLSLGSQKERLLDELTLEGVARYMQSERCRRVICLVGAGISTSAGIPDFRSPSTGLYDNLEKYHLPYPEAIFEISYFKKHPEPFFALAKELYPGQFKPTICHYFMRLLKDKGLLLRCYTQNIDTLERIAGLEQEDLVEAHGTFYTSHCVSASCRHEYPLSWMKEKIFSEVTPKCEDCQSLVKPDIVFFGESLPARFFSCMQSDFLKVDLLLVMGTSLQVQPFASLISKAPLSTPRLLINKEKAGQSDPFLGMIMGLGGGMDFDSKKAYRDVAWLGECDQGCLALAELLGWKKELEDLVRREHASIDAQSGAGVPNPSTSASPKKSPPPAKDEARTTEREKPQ

[4] = target: T3, NAD-dependent protein deacetylase sirtuin-1 (Homo sapiens, UniProt Q96EB6); assay: Inhibition of human recombinant SIRT1 expressed in Escherichia coli in presence of acyl peptide acetyl-H3K9 as substrate incubated for 5 mins by HPLC analysis
T3 sequence (Q96EB6 whole entry): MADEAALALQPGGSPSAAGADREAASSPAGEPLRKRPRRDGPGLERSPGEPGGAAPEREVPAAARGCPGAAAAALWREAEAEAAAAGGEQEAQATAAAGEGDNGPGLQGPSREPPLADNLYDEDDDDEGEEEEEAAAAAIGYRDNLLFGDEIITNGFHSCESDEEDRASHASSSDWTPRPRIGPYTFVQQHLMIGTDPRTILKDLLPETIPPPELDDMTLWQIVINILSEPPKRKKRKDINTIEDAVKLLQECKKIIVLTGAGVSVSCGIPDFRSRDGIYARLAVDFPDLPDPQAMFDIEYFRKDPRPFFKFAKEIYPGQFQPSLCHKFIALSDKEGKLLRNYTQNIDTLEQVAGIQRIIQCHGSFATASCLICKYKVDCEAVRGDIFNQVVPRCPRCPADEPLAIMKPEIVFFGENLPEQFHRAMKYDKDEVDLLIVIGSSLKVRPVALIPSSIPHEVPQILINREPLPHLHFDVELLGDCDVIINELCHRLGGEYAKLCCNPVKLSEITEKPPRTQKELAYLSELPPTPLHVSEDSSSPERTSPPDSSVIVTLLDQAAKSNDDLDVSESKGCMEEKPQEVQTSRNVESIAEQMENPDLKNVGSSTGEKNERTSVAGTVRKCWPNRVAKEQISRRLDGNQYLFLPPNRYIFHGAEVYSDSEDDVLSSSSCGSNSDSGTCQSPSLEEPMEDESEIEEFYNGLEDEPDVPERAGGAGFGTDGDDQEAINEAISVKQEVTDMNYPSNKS

[5] = target: T4, NAD-dependent protein deacetylase sirtuin-1 (Homo sapiens) (UniProt Q96EB6); assay: Inhibition of human N-terminal GST-tagged SIRT1 (193 to 741 residues) expressed in Escherichia coli preincubated with NAD+ for 30 mins using Ac-Gln-Pro-Lys-Lys(Ac)-AMC (oxo-10) as substrate at 1 to 100 uM measured after 90 mins by fluorescence assay; conditions: dose microM 1-100, time 120.0 min
T4 sequence (whole entry): T3 sequence (Q96EB6 whole entry)
Outline: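 Recombinant SIRT1 (100 nM) preincubated 30 min with compound, either with or without NAD+ (500 μM), before the fluorogenic deacetylation read-out. Single-dose %-inhibition. Two independent experiments in duplicate, standard deviation.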

[6] = target: T4, NAD-dependent protein deacetylase sirtuin-1 (Homo sapiens); assay: Inhibition of human recombinant N-terminal GST-tagged SIRT1 (193 to 741 residues) deacetylation activity in presence of substrate and NAD+ at 15 uM after 60 mins by reversed-phase UPLC-MS analysis relative to control
[7] = target: T3, NAD-dependent protein deacetylase sirtuin-1; assay: Inhibition of human recombinant N-terminal GST-tagged SIRT1 (193 to 741 residues) expressed in Escherichia coli using Ac-Gln-Pro-Lys-Lys(Ac)-AMC (oxo-10) as substrate by fluorescence assay
[8] = target: T1, NAD-dependent protein deacetylase sirtuin-3, mitochondrial (Homo sapiens); assay: Inhibition of human N-terminal GST-tagged SIRT3 (102 to 399 residues) expressed in Escherichia coli using Ac-Gln-Pro-Lys-Lys(but)-AMC (oxo-12) as substrate at 10 uM by fluorescence assay relative to control
[9] = Metabolic stability of compound in human serum assessed as drug degradation incubated for >10 mins measured after 90 mins by HPLC analysis; assay type: ADME, cell-free; conditions: 1.5 h
[10] = Metabolic stability of compound in human serum assessed as half life incubated for >10 mins measured after 90 mins by HPLC analysis; assay type: ADME, cell-free
[11] = target: T2, NAD-dependent protein deacetylase sirtuin-2 (Homo sapiens); assay: Inhibition of human C-terminal His-tagged SIRT2 (50 to 356 residues) expressed in Escherichia coli using Ac-Gln-Pro-Lys-Lys(pro)-AMC (oxo-11) as substrate at 10 uM by fluorescence assay relative to control
[12] = target: T4, NAD-dependent protein deacetylase sirtuin-1 (Homo sapiens); assay: Inhibition of SIRT1 in HEK293 cells assessed as increase in p53 acetylation co-treated with TSA at 25 uM for 6 hrs by western blot analysis; assay type: cell-based
Outline: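 HEK293 cells exposed 6 h to compound at 25 μM together with TSA (1 μM). Whole-cell lysates immunoblotted for Ac-p53 (K382) and total p53. Ratio Ac-p53/p53 normalized to DMSO control. Two independent experiments in duplicate, SEM.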

[13] = target: T2, NAD-dependent protein deacetylase sirtuin-2 (Homo sapiens); assay: Inhibition of human recombinant C-terminal His-tagged SIRT2 (50 to 356 residues) deacetylation activity in presence of substrate and NAD+ incubated for 60 mins measured after 90 mins by fluorescence assay
Outline: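 Recombinant SIRT2 (100 nM or 250 nM) incubated with fluorogenic thioacyl or oxo lysine-AMC substrates plus NAD+. Deacylation read by fluorescence. Two independent experiments in duplicate, standard deviation.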

[14] = target: T4, NAD-dependent protein deacetylase sirtuin-1 (Homo sapiens); assay: Inhibition of human recombinant N-terminal GST-tagged SIRT1 (193 to 741 residues) expressed in Escherichia coli using Ac-Gln-Pro-Lys-Lys(Ac)-AMC (oxo-10) as substrate at 100 uM by fluorescence assay relative to control
[15] = target: T1, NAD-dependent protein deacetylase sirtuin-3, mitochondrial (Homo sapiens); assay: Inhibition of human N-terminal GST-tagged SIRT3 (102 to 399 residues) expressed in Escherichia coli using Ac-Gln-Pro-Lys-Lys(but)-AMC (oxo-12) as substrate at 100 uM by fluorescence assay relative to control
[16] = target: T2, NAD-dependent protein deacetylase sirtuin-2 (Homo sapiens); assay: Inhibition of human C-terminal His-tagged SIRT2 (50 to 356 residues) expressed in Escherichia coli using Ac-Gln-Pro-Lys-Lys(pro)-AMC (oxo-11) as substrate at 100 uM by fluorescence assay relative to control

SMILES: CC(=O)N[C@@H](CCC(N)=O)C(=O)N1CCC[C@H]1C(=O)N[C@@H](CCCCN)C(=O)N[C@@H](CCCCNC(C)=S)C(=O)Nc1ccc2c(C)cc(=O)oc2c1 (Ac-QPK[Lys(Thioacetyl)]-{AMC})
- Activity (HEK293): Active

SMILES: CCCC(=S)NCCCC[C@H](NC(=O)OCc1ccccc1)C(=O)Nc1ccccc1
- inhibition [1]: 23%
- inhibition [2]: inactive
- inhibition [3]: 88%
- IC50 [4]: 12 µM
- inhibition [5]: inactive
- inhibition [6]: inactive

SMILES: CCNC(=S)NCCCC[C@H](NC(=O)OCc1ccccc1)C(=O)N[C@@H](Cc1c[nH]c2ccccc12)C(=O)NC(C)C
- IC50 [7]: 1.9 µM
- inhibition [8]: 2%
- Activity [9]: Not Active
- half-life [10]: < 1 h
- inhibition [5]: Active
- inhibition [11]: 71%

SMILES: CNC(=S)NCCCC[C@H](NC(=O)OCc1ccccc1)C(=O)N[C@@H](Cc1c[nH]c2ccccc12)C(=O)NC(C)C
- inhibition [12]: Active
- Activity [9]: Not Active
- half-life [10]: < 1 h
- inhibition [5]: Active

SMILES: CCC(=O)NCCCC[C@H](NC(=O)[C@H](CCCCN)NC(=O)[C@@H]1CCCN1C(=O)[C@H](CCC(N)=O)NC(C)=O)C(=O)Nc1ccc2c(C)cc(=O)oc2c1 (Ac-QPKK(Propionyl)-{AMC})
- inhibition [13]: Active
- Activity (HEK293): Active

SMILES: CCCC(=O)NCCCC[C@H](NC(=O)[C@H](CCCCN)NC(=O)[C@@H]1CCCN1C(=O)[C@H](CCC(N)=O)NC(C)=O)C(=O)Nc1ccc2c(C)cc(=O)oc2c1 (Ac-QPKK(Butyryl)-{AMC})
- inhibition [13]: Active
- Activity (HEK293): Active

SMILES: CC(=S)NCCCC[C@H](NC(=O)OCc1ccccc1)C(=O)Nc1ccccc1
- inhibition [2]: inactive
- IC50 [4]: 6.5 µM
- inhibition [5]: inactive
- inhibition [6]: inactive

SMILES: CC(C)NC(=O)[C@H](Cc1c[nH]c2ccccc12)NC(=O)[C@H](CCCCNC(=O)C(F)F)NC(=O)OCc1ccccc1
- inhibition [14]: 29%
- inhibition [15]: 9%
- inhibition [16]: 17%
- inhibition [5]: inactive

SMILES: CC(C)NC(=O)[C@H](Cc1c[nH]c2ccccc12)NC(=O)[C@H](CCCCNC(=O)C(F)(F)F)NC(=O)OCc1ccccc1 (Cbz-Lys(Tfa)-Trp-NHiPr)
- inhibition [12]: inactive
- inhibition [14]: 24%
- inhibition [15]: 5%
- inhibition [16]: 3%
- inhibition [5]: inactive

From ChEMBL document CHEMBL4725432, “Dethioacylation by Sirtuins 1-3: Considerations for Drug Design Using Mechanism-Based Sirtuin Inhibition” (ACS Med Chem Lett, 2020)
